Tested on: HEK-293T
Experiment: Multiplex assay against HEK293T;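 on Population Tubulin-Different-Phenotype (%): share of the cells with healthy nuclei that show this phenotype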
Type: toxicity, cell-based
Details: human
Procedure, shortened: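 Phenotypes for tubulin, mitochondrial mass and membrane permeability are expressed as per cents of healthy-nucleus cells. Cells were stained live at seeding with Hoechst33342, BioTracker Green Microtubule Cytoskeleton Dye, MitoTracker Red and Annexin V Alexa Fluor 680, then imaged after compound addition on a CQ1 microscope at 37°C and 5% CO2. Machine-learning gating in CellPathfinder separated Hoechst high-intensity objects from normal cells, divided normal cells by nuclear state (healthy, pyknosed, fragmented) and divided pyknosed cells into mitotic or apoptotic.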

[1] = 12 h, 1 µM, compound concentration 1 uM, replicate 1
[2] = 12 h, 1 µM, compound concentration 1 uM, replicate 2
[3] = 12 h, 10 µM, compound concentration 10 uM, replicate 1
[4] = 12 h, 10 µM, compound concentration 10 uM, replicate 2
[5] = 24 h, 1 µM, compound concentration 1 uM, replicate 1
[6] = 24 h, 1 µM, compound concentration 1 uM, replicate 2
[7] = 24 h, 10 µM, compound concentration 10 uM, replicate 1
[8] = 24 h, 10 µM, compound concentration 10 uM, replicate 2
[9] = 48 h, 1 µM, compound concentration 1 uM, replicate 1
[10] = 48 h, 1 µM, compound concentration 1 uM, replicate 2
[11] = 48 h, 10 µM, compound concentration 10 uM, replicate 1
[12] = 48 h, 10 µM, compound concentration 10 uM, replicate 2

SMILES: CN(C)C/C=C/C(=O)Nc1cc2c(Nc3ccc(F)c(Cl)c3)ncnc2cc1O[C@H]1CCOC1.O=C(O)/C=C\C(=O)O.O=C(O)/C=C\C(=O)O [AFATINIB DIMALEATE]
- Population Apoptotic (%) [1]: 26%
- Population Fragmented Nuclei (%) [1]: 23%
- Population Healthy Nuclei (%) [1]: 54%
- Population Hoechst High Intensity Objects (%) [1]: 15%
- Population Membrane Permeable-Phenotype (%) [1]: 5%
- Population Mitochondria Different-Phenotype (%) [1]: 4%
- Population Mitotic Cells (%) [1]: 73%
- Population Normal (%) [1]: 84%
- Population Pyknosed Nuclei (%) [1]: 22%
- Population Tubulin-Different-Phenotype (%) [1]: 5%
- Total Cell Count [1]: 581
- Population Apoptotic (%) [2]: 16%
- Population Fragmented Nuclei (%) [2]: 6%
- Population Healthy Nuclei (%) [2]: 87%
- Population Hoechst High Intensity Objects (%) [2]: 3%
- Population Membrane Permeable-Phenotype (%) [2]: 4%
- Population Mitochondria Different-Phenotype (%) [2]: 13%
- Population Mitotic Cells (%) [2]: 83%
- Population Normal (%) [2]: 96%
- Population Pyknosed Nuclei (%) [2]: 5%
- Population Tubulin-Different-Phenotype (%) [2]: 10%
- Total Cell Count [2]: 1304
- Population Apoptotic (%) [3]: 23%
- Population Fragmented Nuclei (%) [3]: 17%
- Population Healthy Nuclei (%) [3]: 32%
- Population Hoechst High Intensity Objects (%) [3]: 18%
- Population Membrane Permeable-Phenotype (%) [3]: 17%
- Population Mitochondria Different-Phenotype (%) [3]: 35%
- Population Mitotic Cells (%) [3]: 76%
- Population Normal (%) [3]: 81%
- Population Pyknosed Nuclei (%) [3]: 50%
- Population Tubulin-Different-Phenotype (%) [3]: 82%
- Total Cell Count [3]: 647
- Population Apoptotic (%) [4]: 17%
- Population Fragmented Nuclei (%) [4]: 3%
- Population Healthy Nuclei (%) [4]: 53%
- Population Hoechst High Intensity Objects (%) [4]: 4%
- Population Membrane Permeable-Phenotype (%) [4]: 9%
- Population Mitochondria Different-Phenotype (%) [4]: 64%
- Population Mitotic Cells (%) [4]: 82%
- Population Normal (%) [4]: 96%
- Population Pyknosed Nuclei (%) [4]: 42%
- Population Tubulin-Different-Phenotype (%) [4]: 97%
- Total Cell Count [4]: 999
- Population Apoptotic (%) [5]: 25%
- Population Fragmented Nuclei (%) [5]: 17%
- Population Healthy Nuclei (%) [5]: 71%
- Population Hoechst High Intensity Objects (%) [5]: 10%
- Population Membrane Permeable-Phenotype (%) [5]: 6%
- Population Mitochondria Different-Phenotype (%) [5]: 3%
- Population Mitotic Cells (%) [5]: 74%
- Population Normal (%) [5]: 89%
- Population Pyknosed Nuclei (%) [5]: 11%
- Population Tubulin-Different-Phenotype (%) [5]: 7%
- Total Cell Count [5]: 598
- Population Apoptotic (%) [6]: 12%
- Population Fragmented Nuclei (%) [6]: 20%
- Population Healthy Nuclei (%) [6]: 76%
- Population Hoechst High Intensity Objects (%) [6]: 3%
- Population Membrane Permeable-Phenotype (%) [6]: 4%
- Population Mitotic Cells (%) [6]: 87%
- Population Normal (%) [6]: 96%
- Population Pyknosed Nuclei (%) [6]: 3%
- Population Tubulin-Different-Phenotype (%) [6]: 9%
- Total Cell Count [6]: 2098
- Population Apoptotic (%) [7]: 39%
- Population Fragmented Nuclei (%) [7]: 23%
- Population Healthy Nuclei (%) [7]: 34%
- Population Hoechst High Intensity Objects (%) [7]: 19%
- Population Membrane Permeable-Phenotype (%) [7]: 10%
- Population Mitochondria Different-Phenotype (%) [7]: 58%
- Population Mitotic Cells (%) [7]: 60%
- Population Normal (%) [7]: 80%
- Population Pyknosed Nuclei (%) [7]: 42%
- Population Tubulin-Different-Phenotype (%) [7]: 77%
- Total Cell Count [7]: 637
- Population Apoptotic (%) [8]: 25%
- Population Fragmented Nuclei (%) [8]: 12%
- Population Healthy Nuclei (%) [8]: 55%
- Population Hoechst High Intensity Objects (%) [8]: 9%
- Population Membrane Permeable-Phenotype (%) [8]: 6%
- Population Mitochondria Different-Phenotype (%) [8]: 69%
- Population Mitotic Cells (%) [8]: 74%
- Population Normal (%) [8]: 90%
- Population Pyknosed Nuclei (%) [8]: 32%
- Population Tubulin-Different-Phenotype (%) [8]: 90%
- Total Cell Count [8]: 1048

SMILES: Nc1ccc(C(=O)Nc2cccc(-c3nc(N4CCOCC4)c4oc5ncccc5c4n3)c2)cn1
- Population Apoptotic (%) [1]: 66%
- Population Fragmented Nuclei (%) [1]: 24%
- Population Healthy Nuclei (%) [1]: 15%
- Population Hoechst High Intensity Objects (%) [1]: 19%
- Population Mitochondria Different-Phenotype (%) [1]: 94%
- Population Mitotic Cells (%) [1]: 33%
- Population Normal (%) [1]: 80%
- Population Pyknosed Nuclei (%) [1]: 60%
- Population Tubulin-Different-Phenotype (%) [1]: 94%
- Population Apoptotic (%) [2]: 34%
- Population Fragmented Nuclei (%) [2]: 8%
- Population Healthy Nuclei (%) [2]: 10%
- Population Hoechst High Intensity Objects (%) [2]: 8%
- Population Mitochondria Different-Phenotype (%) [2]: 46%
- Population Mitotic Cells (%) [2]: 65%
- Population Normal (%) [2]: 91%
- Population Pyknosed Nuclei (%) [2]: 81%
- Population Tubulin-Different-Phenotype (%) [2]: 80%
- Total Cell Count [2]: 149
- Population Apoptotic (%) [3]: 83%
- Population Fragmented Nuclei (%) [3]: 44%
- Population Healthy Nuclei (%) [3]: 5%
- Population Hoechst High Intensity Objects (%) [3]: 25%
- Population Mitochondria Different-Phenotype (%) [3]: 100%
- Population Mitotic Cells (%) [3]: 16%
- Population Normal (%) [3]: 74%
- Population Pyknosed Nuclei (%) [3]: 49%
- Population Tubulin-Different-Phenotype (%) [3]: 76%
- Total Cell Count [3]: 385
- Population Apoptotic (%) [4]: 53%
- Population Fragmented Nuclei (%) [4]: 15%
- Population Healthy Nuclei (%) [4]: 13%
- Population Hoechst High Intensity Objects (%) [4]: 8%
- Population Mitochondria Different-Phenotype (%) [4]: 75%
- Population Mitotic Cells (%) [4]: 46%
- Population Normal (%) [4]: 91%
- Population Pyknosed Nuclei (%) [4]: 70%
- Population Tubulin-Different-Phenotype (%) [4]: 70%
- Total Cell Count [4]: 330
- Population Apoptotic (%) [5]: 64%
- Population Fragmented Nuclei (%) [5]: 22%
- Population Healthy Nuclei (%) [5]: 17%
- Population Hoechst High Intensity Objects (%) [5]: 19%
- Population Mitochondria Different-Phenotype (%) [5]: 95%
- Population Mitotic Cells (%) [5]: 35%
- Population Normal (%) [5]: 80%
- Population Pyknosed Nuclei (%) [5]: 59%
- Population Tubulin-Different-Phenotype (%) [5]: 90%
- Total Cell Count [5]: 147
- Population Apoptotic (%) [6]: 40%
- Population Fragmented Nuclei (%) [6]: 3%
- Population Healthy Nuclei (%) [6]: 37%
- Population Hoechst High Intensity Objects (%) [6]: 8%
- Population Mitochondria Different-Phenotype (%) [6]: 68%
- Population Mitotic Cells (%) [6]: 59%
- Population Normal (%) [6]: 91%
- Population Pyknosed Nuclei (%) [6]: 58%
- Population Tubulin-Different-Phenotype (%) [6]: 96%
- Total Cell Count [6]: 171
- Population Apoptotic (%) [7]: 80%
- Population Fragmented Nuclei (%) [7]: 45%
- Population Healthy Nuclei (%) [7]: 7%
- Population Hoechst High Intensity Objects (%) [7]: 21%
- Population Mitochondria Different-Phenotype (%) [7]: 100%
- Population Mitotic Cells (%) [7]: 19%
- Population Normal (%) [7]: 78%
- Population Pyknosed Nuclei (%) [7]: 47%
- Population Tubulin-Different-Phenotype (%) [7]: 79%
- Total Cell Count [7]: 389
- Population Apoptotic (%) [8]: 67%
- Population Fragmented Nuclei (%) [8]: 15%
- Population Healthy Nuclei (%) [8]: 15%
- Population Hoechst High Intensity Objects (%) [8]: 8%
- Population Mitochondria Different-Phenotype (%) [8]: 81%
- Population Mitotic Cells (%) [8]: 32%
- Population Normal (%) [8]: 91%
- Population Pyknosed Nuclei (%) [8]: 69%
- Population Tubulin-Different-Phenotype (%) [8]: 50%
- Total Cell Count [8]: 315
- Population Apoptotic (%) [9]: 67%
- Population Fragmented Nuclei (%) [9]: 27%
- Population Healthy Nuclei (%) [9]: 31%
- Population Hoechst High Intensity Objects (%) [9]: 20%
- Population Mitochondria Different-Phenotype (%) [9]: 82%
- Population Mitotic Cells (%) [9]: 32%
- Population Normal (%) [9]: 79%
- Population Pyknosed Nuclei (%) [9]: 40%
- Population Tubulin-Different-Phenotype (%) [9]: 86%
- Total Cell Count [9]: 183
- Population Apoptotic (%) [10]: 61%
- Population Fragmented Nuclei (%) [10]: 6%
- Population Healthy Nuclei (%) [10]: 55%
- Population Hoechst High Intensity Objects (%) [10]: 8%
- Population Mitochondria Different-Phenotype (%) [10]: 49%
- Population Mitotic Cells (%) [10]: 38%
- Population Normal (%) [10]: 91%
- Population Pyknosed Nuclei (%) [10]: 38%
- Population Tubulin-Different-Phenotype (%) [10]: 92%
- Total Cell Count [10]: 187
- Population Apoptotic (%) [11]: 75%
- Population Fragmented Nuclei (%) [11]: 51%
- Population Healthy Nuclei (%) [11]: 10%
- Population Hoechst High Intensity Objects (%) [11]: 28%
- Population Mitochondria Different-Phenotype (%) [11]: 97%
- Population Mitotic Cells (%) [11]: 24%
- Population Normal (%) [11]: 71%
- Population Pyknosed Nuclei (%) [11]: 38%
- Population Tubulin-Different-Phenotype (%) [11]: 60%
- Total Cell Count [11]: 484
- Population Apoptotic (%) [12]: 73%
- Population Fragmented Nuclei (%) [12]: 17%
- Population Healthy Nuclei (%) [12]: 18%
- Population Hoechst High Intensity Objects (%) [12]: 8%
- Population Mitochondria Different-Phenotype (%) [12]: 84%
- Population Mitotic Cells (%) [12]: 26%
- Population Normal (%) [12]: 91%
- Population Pyknosed Nuclei (%) [12]: 64%
- Population Tubulin-Different-Phenotype (%) [12]: 55%
- Total Cell Count [12]: 304

— ChEMBL document CHEMBL4689842, “EUbOPEN Chemogenomics Library wave 1” (2021)
